Legend:
Integrin alpha-V/beta-5 = Integrin alpha-V/beta-5 (Homo sapiens, UniProt P06756+P18084); assay: Displacement of vitronectin from human integrin alphaV-beta5; format: protein-complex assay
Method in brief: (§1)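 Purified-receptor ligand-binding assay on human integrins αvβ3 and αvβ5 (vitronectin displacement) and αIIbβ3 (receptor from platelets). Bound ligand was detected indirectly by colorimetric reading after adding an anti-biotin antibody coupled to alkaline phosphatase. IC50 came from sigmoid variable-slope fits of dose–response data from at least two experiments per compound.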

Integrin alpha-V/beta-3 = Integrin alpha-V/beta-3 (Homo sapiens, UniProt P05106+P06756); assay: Displacement of vitronectin from Human integrin alphaV-beta3; format: protein-complex assay; method in brief: as §1
IGROV-1 = assay: Cellular adhesion inhibitory concentration with IGROV-1 cell line.; format: functional, cell-based; details: Homo sapiens
Method in brief: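 Human ovarian carcinoma IGROV-1 cells were preincubated with compound before adhesion. They were then washed, fixed and stained with crystal violet, and adhesion was quantified by image analysis. IC50 came from sigmoid variable-slope fits of dose–response sets from at least two experiments.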

Homo sapiens = species: Homo sapiens; assay: Oral absorption using Caco-2 cell monolayers.; format: ADME; details: in vitro
[1] = target: Integrin alpha-IIb/beta-3 (Homo sapiens, UniProt P05106+P08514); assay: Displacement of fibrinogen from Human integrin alphaIIb-beta3; format: protein-complex assay; method in brief: as §1
Chain of Integrin alpha-IIb/beta-3 (P05106 27-788 limits assumed): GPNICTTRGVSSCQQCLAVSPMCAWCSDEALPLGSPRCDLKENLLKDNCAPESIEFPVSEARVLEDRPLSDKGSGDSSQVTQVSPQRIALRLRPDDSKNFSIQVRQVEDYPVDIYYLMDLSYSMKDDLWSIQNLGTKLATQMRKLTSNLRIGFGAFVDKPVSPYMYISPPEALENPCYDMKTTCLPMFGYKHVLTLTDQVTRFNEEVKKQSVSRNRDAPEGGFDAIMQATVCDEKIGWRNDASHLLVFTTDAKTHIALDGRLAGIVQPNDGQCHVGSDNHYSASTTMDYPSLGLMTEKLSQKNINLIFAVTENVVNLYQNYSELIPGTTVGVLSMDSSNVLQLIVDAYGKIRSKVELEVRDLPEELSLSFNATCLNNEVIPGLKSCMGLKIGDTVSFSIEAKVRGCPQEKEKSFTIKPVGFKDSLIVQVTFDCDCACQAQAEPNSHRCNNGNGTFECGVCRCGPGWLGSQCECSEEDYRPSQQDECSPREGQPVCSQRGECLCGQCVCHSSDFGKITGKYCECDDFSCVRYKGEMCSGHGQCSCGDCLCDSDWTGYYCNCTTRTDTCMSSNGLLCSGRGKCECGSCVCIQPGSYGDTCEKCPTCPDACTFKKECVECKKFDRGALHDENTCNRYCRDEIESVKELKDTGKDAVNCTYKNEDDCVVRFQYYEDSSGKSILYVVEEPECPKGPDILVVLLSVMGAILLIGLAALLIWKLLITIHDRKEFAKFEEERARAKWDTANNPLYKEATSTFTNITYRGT
Chain of Integrin alpha-IIb/beta-3 (P08514 32-887 limits assumed): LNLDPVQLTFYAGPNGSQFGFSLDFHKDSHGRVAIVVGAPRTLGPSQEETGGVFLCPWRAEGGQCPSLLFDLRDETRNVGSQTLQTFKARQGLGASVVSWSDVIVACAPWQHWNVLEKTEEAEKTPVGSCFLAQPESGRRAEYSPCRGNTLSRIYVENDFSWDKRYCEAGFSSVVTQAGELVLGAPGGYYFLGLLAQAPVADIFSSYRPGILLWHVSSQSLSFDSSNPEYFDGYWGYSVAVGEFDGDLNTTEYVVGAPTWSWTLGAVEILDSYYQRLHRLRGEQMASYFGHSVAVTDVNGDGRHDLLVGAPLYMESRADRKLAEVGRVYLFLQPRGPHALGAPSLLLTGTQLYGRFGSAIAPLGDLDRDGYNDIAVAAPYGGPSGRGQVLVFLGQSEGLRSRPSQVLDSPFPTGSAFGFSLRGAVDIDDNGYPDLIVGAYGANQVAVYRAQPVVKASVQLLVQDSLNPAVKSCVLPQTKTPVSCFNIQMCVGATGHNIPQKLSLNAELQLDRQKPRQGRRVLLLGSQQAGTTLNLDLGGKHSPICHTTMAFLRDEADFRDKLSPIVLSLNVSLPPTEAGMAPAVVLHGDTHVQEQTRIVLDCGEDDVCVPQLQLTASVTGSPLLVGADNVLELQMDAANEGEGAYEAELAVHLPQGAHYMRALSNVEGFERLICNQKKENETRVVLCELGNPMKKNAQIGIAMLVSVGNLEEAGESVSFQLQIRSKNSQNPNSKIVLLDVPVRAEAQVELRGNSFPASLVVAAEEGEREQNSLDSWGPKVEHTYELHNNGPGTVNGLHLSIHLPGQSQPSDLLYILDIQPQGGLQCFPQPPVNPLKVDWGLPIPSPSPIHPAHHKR
Chain of Integrin alpha-IIb/beta-3 (P08514 891-1039 limits assumed): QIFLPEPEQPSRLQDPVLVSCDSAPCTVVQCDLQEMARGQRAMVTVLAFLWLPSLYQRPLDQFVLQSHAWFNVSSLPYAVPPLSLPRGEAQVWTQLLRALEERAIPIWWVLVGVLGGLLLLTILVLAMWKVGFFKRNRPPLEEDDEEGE

Chain of Integrin alpha-V/beta-5 (P06756 31-889 limits assumed): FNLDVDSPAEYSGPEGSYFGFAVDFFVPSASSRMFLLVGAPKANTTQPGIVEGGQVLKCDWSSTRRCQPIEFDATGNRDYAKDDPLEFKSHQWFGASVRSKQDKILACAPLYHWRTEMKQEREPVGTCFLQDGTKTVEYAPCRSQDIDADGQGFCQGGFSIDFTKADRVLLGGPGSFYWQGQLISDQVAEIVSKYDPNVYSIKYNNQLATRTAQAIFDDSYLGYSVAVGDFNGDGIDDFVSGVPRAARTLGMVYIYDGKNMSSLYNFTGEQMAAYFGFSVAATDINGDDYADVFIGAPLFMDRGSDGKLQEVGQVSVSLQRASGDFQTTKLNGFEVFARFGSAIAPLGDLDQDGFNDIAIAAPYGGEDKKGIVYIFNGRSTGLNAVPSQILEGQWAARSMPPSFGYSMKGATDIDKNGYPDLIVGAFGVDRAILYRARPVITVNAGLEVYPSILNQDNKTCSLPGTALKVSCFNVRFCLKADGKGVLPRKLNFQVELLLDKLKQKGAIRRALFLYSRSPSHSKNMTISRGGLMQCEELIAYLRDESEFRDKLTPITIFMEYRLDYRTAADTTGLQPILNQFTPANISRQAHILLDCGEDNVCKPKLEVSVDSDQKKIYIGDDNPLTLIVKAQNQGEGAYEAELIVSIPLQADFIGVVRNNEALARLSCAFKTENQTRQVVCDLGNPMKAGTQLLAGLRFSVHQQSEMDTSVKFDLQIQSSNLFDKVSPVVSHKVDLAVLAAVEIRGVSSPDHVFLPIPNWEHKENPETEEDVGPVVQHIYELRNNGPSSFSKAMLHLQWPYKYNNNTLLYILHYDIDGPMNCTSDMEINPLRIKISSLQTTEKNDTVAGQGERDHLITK
Chain of Integrin alpha-V/beta-5 (P06756 891-1048 limits assumed): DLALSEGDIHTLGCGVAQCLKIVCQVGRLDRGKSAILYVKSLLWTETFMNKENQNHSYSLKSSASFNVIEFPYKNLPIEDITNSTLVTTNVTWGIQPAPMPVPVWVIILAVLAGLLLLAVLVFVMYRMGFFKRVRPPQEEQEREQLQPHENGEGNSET
Chain of Integrin alpha-V/beta-5 (P18084 24-799 limits assumed): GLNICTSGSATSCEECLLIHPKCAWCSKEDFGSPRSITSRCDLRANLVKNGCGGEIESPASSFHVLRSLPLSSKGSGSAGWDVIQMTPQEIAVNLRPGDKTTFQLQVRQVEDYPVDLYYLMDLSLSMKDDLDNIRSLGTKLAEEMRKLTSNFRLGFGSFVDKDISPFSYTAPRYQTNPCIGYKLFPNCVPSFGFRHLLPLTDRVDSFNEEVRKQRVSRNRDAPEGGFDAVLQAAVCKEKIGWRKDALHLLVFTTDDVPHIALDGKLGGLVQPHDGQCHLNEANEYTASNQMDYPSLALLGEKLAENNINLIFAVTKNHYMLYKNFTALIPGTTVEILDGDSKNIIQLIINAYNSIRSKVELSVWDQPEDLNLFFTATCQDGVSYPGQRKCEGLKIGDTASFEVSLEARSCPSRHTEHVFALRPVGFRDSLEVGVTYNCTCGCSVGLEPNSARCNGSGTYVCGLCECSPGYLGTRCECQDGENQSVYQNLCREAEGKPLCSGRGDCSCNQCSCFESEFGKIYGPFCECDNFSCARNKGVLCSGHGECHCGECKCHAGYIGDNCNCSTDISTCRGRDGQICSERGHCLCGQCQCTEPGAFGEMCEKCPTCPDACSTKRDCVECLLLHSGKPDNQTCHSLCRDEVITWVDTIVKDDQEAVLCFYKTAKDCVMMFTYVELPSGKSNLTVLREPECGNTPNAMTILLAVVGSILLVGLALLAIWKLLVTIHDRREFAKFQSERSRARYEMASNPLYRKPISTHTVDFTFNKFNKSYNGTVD
Chain of Integrin alpha-V/beta-3 (P05106 27-788 limits assumed): as the sequence (P05106 27-788 limits assumed) above
Chain of Integrin alpha-V/beta-3 (P06756 31-889 limits assumed): as the sequence (P06756 31-889 limits assumed) above
Chain of Integrin alpha-V/beta-3 (P06756 891-1048 limits assumed): as the sequence (P06756 891-1048 limits assumed) above

| SMILES | IC50 (Integrin alpha-V/beta-5) | IC50 (Integrin alpha-V/beta-3) | IC50 (IGROV-1) | Absorption (Homo sapiens) | IC50 [1] |
| --- | --- | --- | --- | --- | --- |
| O=C(O)CC1CC(CNC(=O)CCCCNc2ccccn2)=CCc2ccccc21 (stereo not given) | 0.9 nM | 2.7 nM | 12 nM | 96% | 1200 nM |
| O=C(O)CC1CC(CNC(=O)CCNCc2ccccn2)=CCc2ccccc21 (stereo not given) | 119 nM | 842 nM | 2700 nM | 23% | 552 nM |
| O=C(O)CC1CC(CNC(=O)CCCNc2nccs2)=CCc2ccccc21 (stereo not given) | 20 nM | 45 nM | 40 nM | 96% | > 10000 nM |
| O=C(O)CC1CC(CNC(=O)CCNc2ccccn2)=CCc2ccccc21 (stereo not given) | 22 nM | 584 nM | 338 nM | 93% | 1700 nM |
| CN(CCCC(=O)NCC1=CCc2ccccc2C(CC(=O)O)C1)c1ccccn1 (stereo not given) | 40 nM | 68 nM | 2030 nM | 94% | 667 nM |

Compounds with a lower IC50 (Integrin alpha-V/beta-5), results first:

| IC50 (Integrin alpha-V/beta-5) | IC50 (Integrin alpha-V/beta-3) | IC50 (IGROV-1) | Absorption (Homo sapiens) | IC50 [1] | SMILES |
| --- | --- | --- | --- | --- | --- |
| 0.8 nM | 1.9 nM | 2 nM | 95% | 4360 nM | O=C(O)CC1CC(CNC(=O)CCCNc2ccccn2)=CCc2ccccc21 (stereo not given) |
| 0.5 nM | 0.6 nM | 1.8 nM | < 20% | 1020 nM | O=C(O)CC1CC(CNC(=O)CCCNc2nc3ccccc3[nH]2)=CCc2ccccc21 (stereo not given) |
| 0.3 nM | 0.3 nM | 6.9 nM | 92% | 1490 nM | O=C(O)CC1CC(CNC(=O)CCCc2ccc3c(n2)NCCC3)=CCc2ccccc21 (stereo not given) |
| 0.2 nM | 0.3 nM | 18 nM | < 20% | 110 nM | O=C(O)CC1CC(CNC(=O)CCCNC2=NCCN2)=CCc2ccccc21 (stereo not given) |
| 0.1 nM | 0.2 nM | 2.7 nM | < 20% | 330 nM | O=C(O)CC1CC(CNC(=O)CCCNC2=NCCCN2)=CCc2ccccc21 (stereo not given) |

From ChEMBL document CHEMBL1135955, “Substituted benzocyloheptenes as potent and selective alpha(v) integrin antagonists” (Bioorg Med Chem Lett, 2002)
